Reference: publication PMC7134334 (Neuropharmacology, 2016)

What was measured:
[1] = system: WT Kv3.1 channels and VSD chimeras (S1-S4, S1-S3a, S3b-S4); assay type: cell-based; settings: block calculated at depolarizing potentials of V1/2 +30 mV
Kv3.1 [2] = target: T1, Kv3.1 (Homo sapiens, UniProt P48547); settings: ref Kopljar et al., 2013; cited from earlier work
T1 sequence (P48547 1-511): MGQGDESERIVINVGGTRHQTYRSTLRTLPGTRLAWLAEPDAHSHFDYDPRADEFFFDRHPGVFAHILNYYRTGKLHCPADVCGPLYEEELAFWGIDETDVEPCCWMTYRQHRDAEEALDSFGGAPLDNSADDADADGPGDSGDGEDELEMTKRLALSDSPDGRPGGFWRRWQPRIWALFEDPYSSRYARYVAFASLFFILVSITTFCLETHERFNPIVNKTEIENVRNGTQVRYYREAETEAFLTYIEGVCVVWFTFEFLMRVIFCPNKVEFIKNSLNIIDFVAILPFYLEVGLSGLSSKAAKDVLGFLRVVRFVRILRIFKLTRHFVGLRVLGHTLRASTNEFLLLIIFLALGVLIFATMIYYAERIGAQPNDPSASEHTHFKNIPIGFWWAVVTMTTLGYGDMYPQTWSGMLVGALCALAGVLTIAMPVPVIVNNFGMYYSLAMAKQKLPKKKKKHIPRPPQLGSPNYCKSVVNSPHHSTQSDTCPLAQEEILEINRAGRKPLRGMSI

Kv3.1_S3b-S4_2.1 = assay: Patch-clamp current inhibition by gambierol, Kv3.1_S3b-S4_2.1 chimera; assay type: cell-based; settings: read-out: IC50 (concentration that induces 50% current inhibition); Kv3.1_S3b-S4_2.1 in Ltk− cells; n = 4
Procedure, shortened: (§1)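 Ltk− mouse fibroblasts (DMEM, 10% horse serum) transiently PEI-transfected with 15–200 ng cDNA, recorded ~20–28 h later at 20–23 °C. Bath (mM): NaCl 130, KCl 4, CaCl2 1.8, MgCl2 1, HEPES 10, glucose 10, pH 7.35. Pipette: KCl 110, K4BAPTA 5, K2ATP 5, MgCl2 1, HEPES 10, pH 7.2. Fast-perfused, final DMSO ≤0.5%. Fraction of current left at +40 mV Hill-fitted for IC50. Cells with >5 mV voltage error excluded. Mean ± SEM over cells.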

Kv3.1_S1-S3a_2.1 = assay: Patch-clamp current inhibition by gambierol, Kv3.1_S1-S3a_2.1 chimera; assay type: cell-based; settings: read-out: IC50 (concentration that induces 50% current inhibition); Kv3.1_S1-S3a_2.1 in Ltk− cells; n = 3
Procedure, shortened: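 Ltk− mouse fibroblasts (DMEM, 10% horse serum) transiently PEI-transfected with channel cDNA and patch-clamped 20–28 h later at 20–23 °C. Bath (mM): NaCl 130, KCl 4, CaCl2 1.8, MgCl2 1, HEPES 10, glucose 10, pH 7.35; pipette KCl-based with BAPTA, ATP, pH 7.2. Toxin perfused from DMSO stock (final DMSO ≤0.5%). Remaining current at +40 mV Hill-fitted for IC50; mean ± SEM over cells.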

Kv3.1 [3] = target: T1, Kv3.1; assay: Patch-clamp current inhibition by gambierol, WT Kv3.1 in Ltk− cells; assay type: cell-based; settings: read-out: IC50 (concentration that induces 50% current inhibition); WT Kv3.1 expressed in Ltk− cells; mean ± SEM
Procedure, shortened: as §1

Kv3.1_S1-S4_2.1 = assay: Patch-clamp current inhibition by gambierol, Kv3.1_S1-S4_2.1 chimera; assay type: cell-based; settings: read-out: IC50 (concentration that induces 50% current inhibition); Kv3.1_S1-S4_2.1 in Ltk− cells; n = 4
Procedure, shortened: as §1

Kv2.1 V404T_S3b-S4_3.1 = assay: Patch-clamp current inhibition by gambierol, Kv2.1 V404T_S3b-S4_3.1 chimera; assay type: cell-based
Procedure, shortened: as §1

| SMILES | differences in IC50 values between WT channels and chimeras [1] | shift of the voltage dependence of activation to more positive potentials (Kv3.1 [2]) | IC50 (Kv3.1_S3b-S4_2.1) | IC50 (Kv3.1_S1-S3a_2.1) | IC50 (Kv3.1 [3]) | IC50 (Kv3.1_S1-S4_2.1) | fold difference compared to the Kv2.1 V404T mutant (Kv2.1 V404T_S3b-S4_3.1; Kv2.1 V404T_S3b-S4_3.1 vs previously reported Kv2.1 V404T value) | IC50 (Kv2.1 V404T_S3b-S4_3.1; read-out: IC50 (concentration that induces 50% current inhibition), Kv2.1 V404T_S3b-S4_3.1 in Ltk− cells, n = 3) |
| --- | --- | --- | --- | --- | --- | --- | --- | --- |
| O=C(NCC1CCCCN1)c1cc(OCC(F)(F)F)ccc1OCC(F)(F)F (centres unmarked) [Flecainide] | < 2 fold | – | – | – | – | – | – | – |
| C=CC/C=C\C=C/[C@H]1O[C@H]2C[C@H]3O[C@H]4CC[C@H]5O[C@H]6C[C@@]7(C)O[C@@]8(C)[C@@H](O)C[C@H](CCCO)O[C@@H]8C[C@@H]7O[C@@H]6C[C@@H]5O[C@]4(C)C[C@]3(C)O[C@@H]2C=C[C@]1(C)O [gambierol, Gambierol] | – | more than +120 mV | 143 ± 28 nM | 1.9 ± 0.2 nM | 1.2 ± 0.2 nM | 280 ± 40 nM | ~ 2 fold | 900 ± 41 nM |
